These results are taken from ChEMBL document CHEMBL4017549, “Structural Basis of Inhibition of ERα-Coactivator Interaction by High-Affinity N-Terminus Isoaspartic Acid Tethered Helical Peptides” (J Med Chem, 2017).

For one data set, the target named is T1, Estrogen receptor (Homo sapiens, UniProt P03372).
T1 sequence (P03372 whole entry): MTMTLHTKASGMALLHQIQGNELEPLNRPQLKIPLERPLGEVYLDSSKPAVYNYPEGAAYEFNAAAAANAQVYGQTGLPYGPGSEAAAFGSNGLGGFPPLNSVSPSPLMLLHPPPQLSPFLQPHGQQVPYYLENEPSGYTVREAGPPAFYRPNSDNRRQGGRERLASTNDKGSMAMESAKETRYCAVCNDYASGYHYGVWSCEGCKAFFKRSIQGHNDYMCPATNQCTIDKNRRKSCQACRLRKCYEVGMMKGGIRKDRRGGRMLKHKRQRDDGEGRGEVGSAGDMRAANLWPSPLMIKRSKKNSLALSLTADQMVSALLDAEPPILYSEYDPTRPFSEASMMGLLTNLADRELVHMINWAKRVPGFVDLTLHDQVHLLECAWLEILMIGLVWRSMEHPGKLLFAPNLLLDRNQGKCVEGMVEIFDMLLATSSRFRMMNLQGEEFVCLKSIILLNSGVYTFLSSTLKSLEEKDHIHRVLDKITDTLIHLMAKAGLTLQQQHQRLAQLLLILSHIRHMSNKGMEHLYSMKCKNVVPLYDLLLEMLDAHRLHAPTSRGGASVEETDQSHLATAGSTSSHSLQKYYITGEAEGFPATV
Put plainly: Binding affinity to recombinant human GFP-fused ERalpha LBD (301 to 553 residues) expressed in Escherichia coli BL21(DE3) after 40 mins in presence of 17beta-estradiol by fluorescence polarization assay. On the technique in general: Polarisation of emitted light reports the rotation of a fluorescent probe.

The species named for data set [1] is Homo sapiens. The experiment in a line: Selectivity ratio of Kd for recombinant human ERbeta LBD (259 to 498 residues) to Kd for recombinant human ERalpha LBD (301 to 553 residues). The method, boiled down: (§1)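 Ratio of KD values, each from fluorescence polarization of 10 nM FITC-peptide titrated with the respective LBD after 40 min in the dark at 298 K, with the matching ligand in buffer (10 μM 17β-estradiol, progesterone or vitamin D3).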

The next data set addresses Estrogen receptor beta (Homo sapiens, UniProt Q92731). The experiment in a line: Binding affinity to recombinant human GFP-fused ERbeta LBD (259 to 498 residues) expressed in Escherichia coli BL21(DE3) after 40 mins in presence of 17beta-estradiol by fluorescence polarization assay. The method, boiled down:
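FITC-labelled peptide at 10 nM final, titrated with increasing purified LBD (ERβ LBD carrying C334S, C369S, C481S) in 20 mM Tris-HCl pH 8.0, 150 mM NaCl, 5% glycerol, 1 mM TCEP with 10 μM 17β-estradiol. Incubated 40 min in the dark, polarization read at 298 K (ex 480/em 535 nm). KD from nonlinear regression of polarization versus protein concentration.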

A short description of data set [2]: Drug uptake in human MCF7 cells at 5 uM after 3 hrs in presence of 10 nM E2 by DAPI-staining based confocal laser scanning microscopic analysis. Particulars: mcf7, 3 h.
Data set [3] in a line: Drug uptake in human U2OS cells assessed per million cells at 5 uM after 3 hrs by FACS analysis. The class given is ADME, cell-based. The method, boiled down:
(§2)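 Adherent cells seeded overnight, then exposed to 5 μM FITC-labelled peptide or DMSO in FBS-free medium, 3 h, 37 °C. After PBS washes (three), about 10000 cells per sample analysed by flow cytometry; mean cellular fluorescence intensity calculated. More than two independent experiments, SEM.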
Background: In flow cytometry, cells or beads pass a laser one at a time.

A further data set concerns the target T2, Vitamin D3 receptor (Homo sapiens, UniProt P11473).
T2 sequence (P11473 whole entry): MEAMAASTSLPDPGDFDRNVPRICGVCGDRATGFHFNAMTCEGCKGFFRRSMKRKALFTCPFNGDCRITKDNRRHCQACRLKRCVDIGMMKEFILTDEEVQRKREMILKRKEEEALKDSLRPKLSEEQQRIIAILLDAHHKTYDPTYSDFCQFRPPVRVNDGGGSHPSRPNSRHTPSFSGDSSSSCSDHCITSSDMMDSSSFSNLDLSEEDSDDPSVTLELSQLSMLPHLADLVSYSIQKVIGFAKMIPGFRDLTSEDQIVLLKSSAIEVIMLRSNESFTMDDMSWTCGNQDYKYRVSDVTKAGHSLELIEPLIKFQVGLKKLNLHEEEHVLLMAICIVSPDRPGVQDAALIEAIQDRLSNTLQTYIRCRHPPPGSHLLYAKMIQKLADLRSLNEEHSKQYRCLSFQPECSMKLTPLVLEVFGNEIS
Put plainly: Binding affinity to recombinant human GST-tagged VDR LBD (156 to 453 residues) expressed in Echerichia coli BL21 star (DE3) after 40 mins in presence of vitamin D3 by fluorescence polarization assay. The method in brief: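 GST-VDR LBD titrated into 10 nM final FITC-labelled peptide in 20 mM Tris-HCl pH 8.0, 150 mM NaCl, 5% glycerol, 1 mM TCEP containing 10 μM vitamin D3. 40 min dark incubation, polarization at 298 K (ex 480/em 535 nm). KD by nonlinear regression.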

The target in data set [4] is T3, Estrogen receptor (Homo sapiens) (UniProt P03372).
T3 sequence (whole entry): T1 sequence (P03372 whole entry)
The experiment in a line: Binding affinity to recombinant human GFP-fused ERalpha LBD (301 to 553 residues) expressed in Escherichia coli BL21(DE3) in presence of 17beta-estradiol by ITC. The method, boiled down: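 ITC at 25 °C. 2 μL injections of 50 μM peptide into 5 μM ERα LBD in 50 mM Tris pH 8.0, 150 mM NaCl, 1 mM TCEP, 0.1 mM 17β-estradiol. Binding isotherm fitted for affinity.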
A general note: ITC needs no label: the signal is the heat of the interaction.

Data set [5] concerns the target T3, Estrogen receptor (Homo sapiens). Put plainly: Binding affinity to recombinant human GFP-fused ERalpha LBD (301 to 553 residues) expressed in Escherichia coli BL21(DE3) in presence of ERalpha inhibitor 4-hydroxytamoxifen by ITC. The method in brief: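 ITC at 25 °C. 50 μM peptide injected in 2 μL steps into 5 μM ERα LBD in 50 mM Tris pH 8.0, 150 mM NaCl, 1 mM TCEP containing 0.1 mM 4-hydroxytamoxifen instead of estradiol. Isotherm fitted.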

The next data set deals with T4, Progesterone receptor (Homo sapiens, UniProt P06401).
T4 sequence (P06401 whole entry): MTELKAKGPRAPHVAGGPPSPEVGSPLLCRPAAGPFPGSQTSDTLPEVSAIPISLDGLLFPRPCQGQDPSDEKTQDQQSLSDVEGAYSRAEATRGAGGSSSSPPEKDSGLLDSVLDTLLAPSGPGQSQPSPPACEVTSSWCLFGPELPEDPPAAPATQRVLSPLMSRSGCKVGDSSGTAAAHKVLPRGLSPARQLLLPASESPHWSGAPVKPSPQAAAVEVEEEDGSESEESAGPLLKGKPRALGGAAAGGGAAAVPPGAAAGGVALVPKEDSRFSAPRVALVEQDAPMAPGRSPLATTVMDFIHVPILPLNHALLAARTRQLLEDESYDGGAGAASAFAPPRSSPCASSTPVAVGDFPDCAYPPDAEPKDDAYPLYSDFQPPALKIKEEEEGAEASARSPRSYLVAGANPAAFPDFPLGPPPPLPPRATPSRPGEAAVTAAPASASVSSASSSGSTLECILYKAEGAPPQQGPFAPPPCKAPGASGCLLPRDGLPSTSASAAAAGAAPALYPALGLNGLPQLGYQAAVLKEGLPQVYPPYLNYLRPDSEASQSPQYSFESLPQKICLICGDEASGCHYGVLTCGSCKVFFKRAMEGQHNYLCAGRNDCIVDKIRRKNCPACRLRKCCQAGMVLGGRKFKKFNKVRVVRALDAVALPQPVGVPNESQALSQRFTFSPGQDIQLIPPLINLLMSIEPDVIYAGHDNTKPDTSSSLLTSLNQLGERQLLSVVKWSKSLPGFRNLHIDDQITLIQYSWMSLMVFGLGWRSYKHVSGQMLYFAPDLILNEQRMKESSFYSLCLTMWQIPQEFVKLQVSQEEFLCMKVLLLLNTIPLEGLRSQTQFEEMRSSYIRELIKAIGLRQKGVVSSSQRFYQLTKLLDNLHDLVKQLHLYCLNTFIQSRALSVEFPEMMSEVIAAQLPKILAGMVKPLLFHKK
Put plainly: Binding affinity to recombinant human GST-tagged PGR LBD (678 to 933 residues) expressed in Escherichia coli BL21 star(DE3) after 40 mins in presence of progesterone by fluorescence polarization assay. The method in brief:
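FITC-labelled peptide at 10 nM final with increasing GST-PgR LBD in 20 mM Tris-HCl pH 8.0, 150 mM NaCl, 5% glycerol, 1 mM TCEP plus 10 μM progesterone. 40 min dark incubation, polarization at 298 K (ex 480/em 535 nm). KD by nonlinear regression against protein concentration.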

For data set [6], the species on record is Homo sapiens. Put plainly: Selectivity ratio of Kd for recombinant human GST-tagged PGR LBD ([…] residues) to Kd for recombinant human ERalpha LBD (301 to 553 residues). The method, boiled down: as §1
Data set [7] is described as follows: Drug uptake in human MCF7 cells assessed per million cells at 5 uM after 3 hrs by FACS analysis. The settings on record: mcf7, 3 h. The class given is ADME, cell-based. The method in brief:
as §2

The species named for data set [8] is Homo sapiens. Put plainly: Selectivity ratio of Kd for recombinant human GST-tagged VDR LBD (156 to 453 residues) to Kd for recombinant human ERalpha LBD (301 to 553 residues). The method in brief: as §1
Data set [9] concerns MCF7. The experiment in a line: Cytotoxicity against human MCF7 cells assessed as reduction in cell viability at 5 uM after 24 hrs by MTT assay relative to control. In kind it is cell-based. Particulars: mcf7, 24 h.
In data set [10] the test system is MCF7. Put plainly: Cytotoxicity against human MCF7 cells assessed as cell viability up to 100 uM after 24 hrs by MTT assay. In kind it is functional, cell-based. The method, boiled down: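 MTT read-out. 5000−10000 cells/well seeded overnight in their own medium: MCF7 and MCF10A in DMEM with phenol red, 10% FBS, 37 °C, 5% CO2; T47D in RPMI1640 with insulin and 10% FBS; MDA-MB-231 in L-15, 10% FBS, no CO2. Serial peptide dilutions or DMSO for 20 h at 37 °C, then MTT 4 h more; formazan in DMSO, A570.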

Data set [11] concerns MCF7. The experiment in a line: Cytotoxicity against human MCF7 cells assessed as reduction in cell viability at 1 uM after 24 hrs by MTT assay relative to control. Particulars: mcf7, 24 h. In kind it is cell-based.

SMILES strings stand for the structures. The source made the active and inactive calls. No cut-off for these calls is given here. Peptide text beside a SMILES is read from it. * marks the point of attachment. FITC = O=C1OC2(c3ccc(O)cc3Oc3cc(O)ccc32)c2ccc(NC(=S)*)cc21; βAla = NCCC(=O)O

Chain of Estrogen receptor beta (Q92731 whole entry, the tested form may be a part): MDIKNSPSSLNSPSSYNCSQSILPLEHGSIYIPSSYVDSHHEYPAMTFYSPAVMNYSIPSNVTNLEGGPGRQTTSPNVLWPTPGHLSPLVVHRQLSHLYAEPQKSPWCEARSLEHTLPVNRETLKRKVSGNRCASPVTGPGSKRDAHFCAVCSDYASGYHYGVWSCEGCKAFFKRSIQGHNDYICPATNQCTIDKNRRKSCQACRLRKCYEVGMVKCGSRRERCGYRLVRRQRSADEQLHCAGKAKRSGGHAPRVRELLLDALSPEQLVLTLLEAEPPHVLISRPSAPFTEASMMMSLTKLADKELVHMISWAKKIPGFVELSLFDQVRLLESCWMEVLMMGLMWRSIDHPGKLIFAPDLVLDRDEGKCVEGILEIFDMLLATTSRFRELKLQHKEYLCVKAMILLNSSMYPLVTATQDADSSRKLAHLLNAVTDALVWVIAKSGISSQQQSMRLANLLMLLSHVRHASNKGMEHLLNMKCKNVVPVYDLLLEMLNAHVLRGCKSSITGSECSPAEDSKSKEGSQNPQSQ

In the case of `CC[C@H](C)[C@H](NC(=O)[C@H](CCCCN)NC(=O)[C@H](Cc1cnc[nH]1)NC(=O)CCNC(=S)Nc1ccc2c(c1)C(=O)OC21c2ccc(O)cc2Oc2cc(O)ccc21)C(=O)N[C@@H](CC(C)C)C(=O)N[C@@H](Cc1cnc[nH]1)C(=O)N[C@@H](CCCNC(=N)N)C(=O)N[C@@H](CC(C)C)C(=O)N[C@@H](CC(C)C)C(=O)N[C@@H](CCC(N)=O)C(N)=O` ({FITC-βAla}-HKILHRLLQ-NH2), the Kd on Estrogen receptor stood at 118 nM; at Estrogen receptor beta, 213 nM; on Vitamin D3 receptor, 142 nM; on Progesterone receptor, 82 nM. Moreover, the Selectivity ratio stood at 1.8 in the data set filed under Homo sapiens [1], 0.7 in the data set listed under Homo sapiens [6] and 1.2 in the data set listed under Homo sapiens [8]. Moreover, the results for the Drug uptake entry in data set [2], in [3] and in data set [7] were “Not Active”, “Active” and “Active”, respectively. For the same molecule, the result in data set [4] was Active. Further, in data set [5], the outcome was inactive.
On to `CC/C(=C(\c1ccccc1)c1ccc(OCCN(C)C)cc1)c1ccccc1` [TAMOXIFEN], for which the Activity in the data set with MCF7 [9] and in the data set with MCF7 [11] was below 20% in each case. In addition, the outcome in the data set with MCF7 [10] was Active.

Broadly, the Kd is a measure of binding affinity in units of concentration.
